In ChEMBL document CHEMBL1155309, “Synthesis of 3,6-disubstituted 7H-1,2,4-triazolo[3,4-b]-1,3,4-thiadiazines as novel analgesic/anti-inflammatory compounds” (Eur J Med Chem, 2009):

Columns and labels:
Mus musculus [1] = assay: Antiinflammatory activity in BALB/c mouse assessed as inhibition of carrageenan-induced paw edema at 200 mg/kg, po after 270 mins; details: 4.5 h
Mus musculus [2] = assay: Acute toxicity in BALB/c mouse assessed as diarrhea and depression at 50 to 200 mg/kg, po after 72 hrs; format: organism-based; set-up: dose 50-200 mg/kg, route oral; details: in vivo
Mus musculus [3] = assay: Analgesic activity in BALB/c mouse assessed as decrease in acetic acid-induced writhing at 200 mg/kg, po administered 1 hr prior to acetic acid challenge by Koster's test; format: functional
Method in brief: (§1)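 Test samples suspended in distilled water/0.5% CMC given orally; vehicle to controls. 1 h later, 3% (w/v) acetic acid i.p. (0.1 ml/10 g). Starting 5 min after injection, writhings counted for 10 min. Result expressed as % change from writhing controls. Groups of 4 mice (preliminary 100 mg/kg) or 4–5 mice (50/200 mg/kg). Two-tailed Student's t test.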

Mus musculus [4] = assay: Analgesic activity in BALB/c mouse assessed as decrease in acetic acid-induced writhing at 50 mg/kg, po administered 1 hr prior to acetic acid challenge by Koster's test; format: functional
Method in brief: as §1

Mus musculus [5] = assay: Antioxidant activity in BALB/c mouse assessed as TBARS level per gram of wet weight of tissue at 200 mg/kg, po; format: functional; set-up: unit: nmol/g
Method in brief: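 Mice dosed orally at 200 mg/kg were killed under ether 8 h after the writhing test and stomachs removed. Tissue extract supernatant obtained by centrifugation (1000×g 10 min, then 2000×g 30 min, 4 °C). Heated with TBA in boiling water for 60 min, TCA added, absorbance read at 532 nm against blank tissue. Calibrated with 1,1,3,3-tetraethoxypropane; reported as nmol TBARS/g wet tissue.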

Mus musculus [6] = assay: Antiinflammatory activity in BALB/c mouse assessed as inhibition of carrageenan-induced paw edema at 200 mg/kg, po after 360 mins; format: functional; details: 6 h
Method in brief: (§2)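 Oral dosing in 0.5% CMC/water suspension, vehicle for controls. 1 h later, carrageenan (0.5 mg/25 µl saline) injected subplantar into right hind paw, 25 µl saline into left. Right–left footpad thickness measured by dial callipers every 90 min for 6 h. % inhibition = [(n − n′)/n]×100 versus control. Groups of 3 (100 mg/kg screen) or 4–5 mice.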

Mus musculus [7] = assay: Gastrointestinal toxicity in BALB/c mouse assessed as acute ulcerogenic risk at 200 mg/kg, po; format: organism-based; set-up: dose 200 mg/kg, route oral; details: in vivo
Method in brief: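 Mice, fasted overnight with free water, received 200 mg/kg orally as a suspension in distilled water with 0.5% carboxymethyl cellulose, in groups of 4–5. They were first used in the acetic acid writhing test. Eight hours after that test they were killed under deep ether anaesthesia, and their stomachs were removed and scored for ulcers. Acetylsalicylic acid 200 mg/kg was the reference.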

Mus musculus [8] = assay: Analgesic activity in BALB/c mouse assessed as decrease in acetic acid-induced writhing at 100 mg/kg, po administered 1 hr prior to acetic acid challenge by Koster's test; format: functional
Method in brief: as §1

Mus musculus [9] = assay: Antiinflammatory activity in BALB/c mouse assessed as inhibition of carrageenan-induced paw edema at 100 mg/kg, po after 180 mins; details: 3 h
Mus musculus [10] = assay: Antiinflammatory activity in BALB/c mouse assessed as inhibition of carrageenan-induced paw edema at 100 mg/kg, po after 90 mins; format: functional; details: 1.5 h
Method in brief: as §2

Mus musculus [11] = assay: Antiinflammatory activity in BALB/c mouse assessed as inhibition of carrageenan-induced paw edema at 200 mg/kg, po after 270 mins; format: functional; details: 4.5 h
Method in brief: as §2

Mus musculus [12] = assay: Antiinflammatory activity in BALB/c mouse assessed as inhibition of carrageenan-induced paw edema at 100 mg/kg, po after 270 mins; format: functional; details: 4.5 h
Method in brief: as §2

Mus musculus [13] = assay: Antiinflammatory activity in BALB/c mouse assessed as inhibition of carrageenan-induced paw edema at 100 mg/kg, po after 180 mins; format: functional; details: 3 h
Method in brief: as §2

Mus musculus [14] = assay: Antiinflammatory activity in BALB/c mouse assessed as inhibition of carrageenan-induced paw edema at 50 mg/kg, po after 90 mins; format: functional; details: 1.5 h
Method in brief: as §2

Mus musculus [15] = assay: Antiinflammatory activity in BALB/c mouse assessed as inhibition of carrageenan-induced paw edema at 100 mg/kg, po after 360 mins; format: functional; details: 6 h
Method in brief: as §2

Mus musculus [16] = assay: Antiinflammatory activity in BALB/c mouse assessed as inhibition of carrageenan-induced paw edema at 200 mg/kg, po after 90 mins; format: functional; details: 1.5 h
Method in brief: as §2

SMILES	inhibition in vivo at 200 mg/kg (Mus musculus [1])	Activity (Mus musculus [2])	inhibition in vivo at 200 mg/kg (Mus musculus [3])	inhibition in vivo at 50 mg/kg (Mus musculus [4])	Activity (Mus musculus [5])	inhibition in vivo at 200 mg/kg (Mus musculus [6])	Activity (Mus musculus [7])	inhibition in vivo at 100 mg/kg (Mus musculus [8])	inhibition in vivo at 100 mg/kg (Mus musculus [9])	inhibition in vivo at 100 mg/kg (Mus musculus [10])	inhibition in vivo at 200 mg/kg (Mus musculus [11])	inhibition in vivo at 100 mg/kg (Mus musculus [12])	inhibition in vivo at 100 mg/kg (Mus musculus [13])	inhibition in vivo at 50 mg/kg (Mus musculus [14])	inhibition in vivo at 100 mg/kg (Mus musculus [15])	inhibition in vivo at 200 mg/kg (Mus musculus [16])
COc1ccc(CCc2n[nH]c(=S)n2N)cc1	33.9%	Non-toxic	56.1%	9.5%	105.9 nmol	37.5%	Non-toxic	56.6%	–	–	–	–	–	–	–	–
COc1cc(CCc2nnc3n2N=C(c2ccccc2)CS3)cc(OC)c1OC	46.4%	Non-toxic	27.5%	32.4%	100.3 nmol	29.2%	–	17.1%	38.5%	31.7%	–	–	–	–	–	–
COc1ccc(Cc2nnc3n2N=C(c2ccc(F)cc2)CS3)cc1	53.6%	Non-toxic	31.5%	20.5%	95.4 nmol	41.7%	–	26.3%	34.3%	–	–	–	–	–	–	–
COc1ccc(Cc2nnc3n2N=C(c2ccccc2)CS3)cc1	–	Non-toxic	46.4%	14.3%	112.3 nmol	–	–	39.5%	–	–	–	–	–	–	–	–
COc1ccc(CCc2nnc3n2N=C(c2ccc(Cl)cc2)CS3)cc1	–	Non-toxic	62.4%	20.2%	108.4 nmol	50%	–	71.5%	29.4%	–	20.4%	–	–	–	–	–
COc1cc(Cc2nnc3n2N=C(c2ccccc2)CS3)cc(OC)c1OC	32.2%	Non-toxic	58.4%	32.4%	92.2 nmol	33.3%	Non-toxic	53%	34.9%	24%	–	23.6%	–	–	–	–
COc1ccc2c(c1)c(CC(=O)O)c(C)n2C(=O)c1ccc(Cl)cc1 [INDOMETHACIN]	–	–	–	–	–	–	–	–	43.1%	41.9%	–	–	–	–	–	–
COc1cc(Cc2nnc3n2N=C(c2ccc(Cl)cc2)CS3)cc(OC)c1OC	41%	Non-toxic	23.4%	13.5%	101.1 nmol	25%	–	32.6%	–	–	–	–	–	–	–	–
COc1ccc(Cc2n[nH]c(=S)n2N)cc1	32.2%	Non-toxic	46.7%	23.4%	93 nmol	33.3%	Non-toxic	30.2%	–	–	–	–	–	–	–	–
CC(=O)Oc1ccccc1C(=O)O [ASPIRIN]	–	–	54.4%	–	118.2 nmol	–	–	–	–	–	–	–	–	–	–	–
COc1ccc(CCc2nnc3n2N=C(c2ccc(F)cc2)CS3)cc1	34%	Non-toxic	37%	25%	103.5 nmol	27.1%	–	29.2%	33.7%	26%	–	–	–	–	–	–
COc1ccc(Cc2nnc3n2N=C(c2ccc(Cl)cc2)CS3)cc1	25%	Non-toxic	39%	9.9%	97.9 nmol	38.9%	Non-toxic	33%	–	–	–	–	–	–	–	–
COc1cc(CCc2nnc3n2N=C(c2ccc(F)cc2)CS3)cc(OC)c1OC	46.4%	Non-toxic	56.1%	35.2%	105.1 nmol	23%	–	43.1%	–	40.7%	–	57.9%	21.4%	34.5%	38.9%	–
COc1cc(CCc2nnc3n2N=C(c2ccc(Cl)cc2)CS3)cc(OC)c1OC	39.1%	Non-toxic	54.8%	28.5%	101.9 nmol	25%	–	50.2%	36.9%	29.3%	–	34.3%	–	–	–	–
COc1ccc(CCc2nnc3n2N=C(c2ccccc2)CS3)cc1	50%	Non-toxic	44.2%	6.4%	110.8 nmol	37.5%	–	42.8%	–	–	–	–	–	–	–	–
COc1cc(Cc2nnc3n2N=C(c2ccc(F)cc2)CS3)cc(OC)c1OC	24.9%	Non-toxic	52.2%	22.1%	107.6 nmol	25%	–	35%	26.8%	–	–	–	–	–	–	–
COc1cc(CCc2n[nH]c(=S)n2N)cc(OC)c1OC	–	Non-toxic	54.2%	23.1%	104.3 nmol	41.7%	–	52.4%	–	–	20.4%	–	–	–	–	39.3%
